According to ChEMBL document CHEMBL5058577, “EUbOPEN Chemogenomics Library 2 (Multiplex)” (2022):

Tested on: Fibroblast
Assay: Multiplex assay against human fibroblast
Assay type: toxicity, cell-based
Outline: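 Live cells were stained at seeding with Hoechst33342, BioTracker Green Microtubule Cytoskeleton Dye, MitoTracker Red and Annexin V Alexa Fluor 680. Following compound addition, they were imaged on a CQ1 microscope at 37°C and 5% CO2 and gated by CellPathfinder machine learning into Hoechst high-intensity objects or normal cells, with normal cells split into healthy, pyknosed or fragmented nuclei and pyknosed cells into mitotic or apoptotic. Tubulin, mitochondrial-mass and membrane-permeability phenotypes are per cents of healthy-nucleus cells.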

[1] = 12 h, 1 µM, compound concentration 1 uM, replicate 1
[2] = 12 h, 1 µM, compound concentration 1 uM, replicate 2
[3] = 12 h, 10 µM, compound concentration 10 uM, replicate 1
[4] = 12 h, 10 µM, compound concentration 10 uM, replicate 2
[5] = 24 h, 1 µM, compound concentration 1 uM, replicate 1
[6] = 24 h, 1 µM, compound concentration 1 uM, replicate 2
[7] = 24 h, 10 µM, compound concentration 10 uM, replicate 1
[8] = 24 h, 10 µM, compound concentration 10 uM, replicate 2
[9] = 48 h, 1 µM, compound concentration 1 uM, replicate 1
[10] = 48 h, 1 µM, compound concentration 1 uM, replicate 2
[11] = 48 h, 10 µM, compound concentration 10 uM, replicate 1
[12] = 48 h, 10 µM, compound concentration 10 uM, replicate 2

## COCCn1c(C)c(C)s/c1=N\C(=O)C1C(C)(C)C1(C)C
[1]
  Population Apoptotic (%): 43%
  Population Fragmented Nuclei (%): 18%
  Population Healthy Nuclei (%): 69%
  Population Hoechst High Intensity Objects (%): 0%
  Population Membrane Permeable-Phenotype (%): 0%
  Population Mitochondria Different-Phenotype (%): 7%
  Population Mitotic Cells (%): 56%
  Population Normal (%): 99%
  Population Pyknosed Nuclei (%): 11%
  Population Tubulin-Different-Phenotype (%): 34%
  Total Cell Count: 136
[2]
  Population Apoptotic (%): 40%
  Population Fragmented Nuclei (%): 22%
  Population Healthy Nuclei (%): 57%
  Population Hoechst High Intensity Objects (%): 4%
  Population Membrane Permeable-Phenotype (%): 1%
  Population Mitochondria Different-Phenotype (%): 5%
  Population Mitotic Cells (%): 60%
  Population Normal (%): 95%
  Population Pyknosed Nuclei (%): 19%
  Population Tubulin-Different-Phenotype (%): 32%
  Total Cell Count: 133
[3]
  Population Apoptotic (%): 64%
  Population Fragmented Nuclei (%): 19%
  Population Healthy Nuclei (%): 59%
  Population Hoechst High Intensity Objects (%): 2%
  Population Membrane Permeable-Phenotype (%): 1%
  Population Mitochondria Different-Phenotype (%): 14%
  Population Mitotic Cells (%): 35%
  Population Normal (%): 97%
  Population Pyknosed Nuclei (%): 20%
  Population Tubulin-Different-Phenotype (%): 56%
  Total Cell Count: 167
[4]
  Population Apoptotic (%): 37%
  Population Fragmented Nuclei (%): 38%
  Population Healthy Nuclei (%): 40%
  Population Hoechst High Intensity Objects (%): 6%
  Population Membrane Permeable-Phenotype (%): 13%
  Population Mitochondria Different-Phenotype (%): 8%
  Population Mitotic Cells (%): 62%
  Population Normal (%): 93%
  Population Pyknosed Nuclei (%): 21%
  Population Tubulin-Different-Phenotype (%): 64%
  Total Cell Count: 120
[5]
  Population Apoptotic (%): 64%
  Population Fragmented Nuclei (%): 15%
  Population Healthy Nuclei (%): 72%
  Population Hoechst High Intensity Objects (%): 2%
  Population Membrane Permeable-Phenotype (%): 1%
  Population Mitochondria Different-Phenotype (%): 5%
  Population Mitotic Cells (%): 35%
  Population Normal (%): 97%
  Population Pyknosed Nuclei (%): 11%
  Population Tubulin-Different-Phenotype (%): 38%
  Total Cell Count: 122
[6]
  Population Apoptotic (%): 54%
  Population Fragmented Nuclei (%): 28%
  Population Healthy Nuclei (%): 54%
  Population Hoechst High Intensity Objects (%): 3%
  Population Membrane Permeable-Phenotype (%): 5%
  Population Mitotic Cells (%): 45%
  Population Normal (%): 96%
  Population Pyknosed Nuclei (%): 17%
  Population Tubulin-Different-Phenotype (%): 37%
  Total Cell Count: 132
[7]
  Population Apoptotic (%): 68%
  Population Fragmented Nuclei (%): 20%
  Population Healthy Nuclei (%): 59%
  Population Hoechst High Intensity Objects (%): 4%
  Population Membrane Permeable-Phenotype (%): 0%
  Population Mitochondria Different-Phenotype (%): 15%
  Population Mitotic Cells (%): 31%
  Population Normal (%): 95%
  Population Pyknosed Nuclei (%): 19%
  Population Tubulin-Different-Phenotype (%): 61%
  Total Cell Count: 154
[8]
  Population Apoptotic (%): 33%
  Population Fragmented Nuclei (%): 40%
  Population Healthy Nuclei (%): 36%
  Population Hoechst High Intensity Objects (%): 3%
  Population Membrane Permeable-Phenotype (%): 11%
  Population Mitochondria Different-Phenotype (%): 19%
  Population Mitotic Cells (%): 66%
  Population Normal (%): 96%
  Population Pyknosed Nuclei (%): 23%
  Population Tubulin-Different-Phenotype (%): 66%
  Total Cell Count: 120
[9]
  Population Apoptotic (%): 60%
  Population Fragmented Nuclei (%): 23%
  Population Healthy Nuclei (%): 63%
  Population Hoechst High Intensity Objects (%): 4%
  Population Membrane Permeable-Phenotype (%): 0%
  Population Mitochondria Different-Phenotype (%): 4%
  Population Mitotic Cells (%): 40%
  Population Normal (%): 95%
  Population Pyknosed Nuclei (%): 12%
  Population Tubulin-Different-Phenotype (%): 43%
  Total Cell Count: 123
[10]
  Population Fragmented Nuclei (%): 31%
  Population Healthy Nuclei (%): 56%
  Population Hoechst High Intensity Objects (%): 7%
  Population Membrane Permeable-Phenotype (%): 2%
  Population Normal (%): 92%
  Population Pyknosed Nuclei (%): 11%
  Population Tubulin-Different-Phenotype (%): 45%
  Total Cell Count: 140
[11]
  Population Apoptotic (%): 75%
  Population Fragmented Nuclei (%): 23%
  Population Healthy Nuclei (%): 56%
  Population Hoechst High Intensity Objects (%): 7%
  Population Membrane Permeable-Phenotype (%): 0%
  Population Mitochondria Different-Phenotype (%): 22%
  Population Mitotic Cells (%): 25%
  Population Normal (%): 92%
  Population Pyknosed Nuclei (%): 20%
  Population Tubulin-Different-Phenotype (%): 67%
  Total Cell Count: 151
[12]
  Population Apoptotic (%): 58%
  Population Fragmented Nuclei (%): 49%
  Population Healthy Nuclei (%): 34%
  Population Hoechst High Intensity Objects (%): 8%
  Population Membrane Permeable-Phenotype (%): 14%
  Population Mitochondria Different-Phenotype (%): 11%
  Population Mitotic Cells (%): 41%
  Population Normal (%): 91%
  Population Pyknosed Nuclei (%): 16%
  Population Tubulin-Different-Phenotype (%): 65%
  Total Cell Count: 111
